Assays:
[1] = target: 5-hydroxytryptamine receptor 4 (Cavia porcellus) (UniProt O70528); test: Displacement of [3H]GR-113808 from 5HT4 receptor in guinea pig striatum membrane at 1 uM; type: cell membranes
Method in brief: (§1)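 Guinea pig membranes (15 µg protein/mL) incubated 30 min at 37 °C with 0.6 nM [3H]GR113808 in 50 mM HEPES, pH 7.4, with fixed test concentrations. Nonspecific binding defined with 10 µM serotonin.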

[2] = target: 5-hydroxytryptamine receptor 4 (Cavia porcellus) (UniProt O70528); test: Displacement of [3H]GR-113808 from 5HT4 receptor in guinea pig striatum membrane at 10 nM; type: cell membranes; method in brief: as §1
[3] = target: 5-hydroxytryptamine receptor 4 (Cavia porcellus, UniProt O70528); test: Displacement of [3H]GR-113808 from 5HT4 receptor in guinea pig striatum membrane; type: cell membranes; method in brief: as §1
[4] = target: T1, 5-hydroxytryptamine receptor 3A (Homo sapiens, UniProt P46098); test: Binding affinity at 5HT3 receptor
T1 sequence (P46098 whole entry): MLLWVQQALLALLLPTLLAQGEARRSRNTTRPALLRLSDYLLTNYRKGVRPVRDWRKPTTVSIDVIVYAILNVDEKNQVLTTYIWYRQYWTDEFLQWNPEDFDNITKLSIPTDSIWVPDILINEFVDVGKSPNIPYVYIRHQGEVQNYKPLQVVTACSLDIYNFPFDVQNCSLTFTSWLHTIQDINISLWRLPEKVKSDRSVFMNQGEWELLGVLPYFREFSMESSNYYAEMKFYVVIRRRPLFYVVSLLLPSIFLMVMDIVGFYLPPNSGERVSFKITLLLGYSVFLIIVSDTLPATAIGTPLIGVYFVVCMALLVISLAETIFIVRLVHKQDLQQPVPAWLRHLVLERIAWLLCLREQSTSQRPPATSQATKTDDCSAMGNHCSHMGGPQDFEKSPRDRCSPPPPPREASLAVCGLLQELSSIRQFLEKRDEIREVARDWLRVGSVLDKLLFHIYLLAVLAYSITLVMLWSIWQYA

[5] = target: 5-hydroxytryptamine receptor 4 (Homo sapiens, UniProt Q13639); test: Binding affinity at 5HT4 receptor
[6] = target: 5-hydroxytryptamine receptor 7 (Homo sapiens, UniProt P34969); test: Displacement of [3H]LSD form human recombinant 5HT7 receptor
Method in brief: (§2)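 Membranes from sf9 cells expressing human 5-HT6 (14 µg/mL) or 5-HT7 (38 µg/mL) incubated 90 min at 27 °C with 2 nM [3H]LSD in 50 mM Tris-HCl containing 10 mM MgSO4 and 0.5 mM EDTA. Nonspecific binding defined with clozapine (10 and 250 µM).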

[7] = target: 5-hydroxytryptamine receptor 2B (Homo sapiens, UniProt P41595); test: Displacement of [3H]mesulergine from human recombinant 5HT2B receptor
[8] = target: T2, 5-hydroxytryptamine receptor 1A (Homo sapiens, UniProt P08908); test: Displacement of [3H]8OH-DPAT from human recombinant 5HT1A receptor
T2 sequence (P08908 whole entry): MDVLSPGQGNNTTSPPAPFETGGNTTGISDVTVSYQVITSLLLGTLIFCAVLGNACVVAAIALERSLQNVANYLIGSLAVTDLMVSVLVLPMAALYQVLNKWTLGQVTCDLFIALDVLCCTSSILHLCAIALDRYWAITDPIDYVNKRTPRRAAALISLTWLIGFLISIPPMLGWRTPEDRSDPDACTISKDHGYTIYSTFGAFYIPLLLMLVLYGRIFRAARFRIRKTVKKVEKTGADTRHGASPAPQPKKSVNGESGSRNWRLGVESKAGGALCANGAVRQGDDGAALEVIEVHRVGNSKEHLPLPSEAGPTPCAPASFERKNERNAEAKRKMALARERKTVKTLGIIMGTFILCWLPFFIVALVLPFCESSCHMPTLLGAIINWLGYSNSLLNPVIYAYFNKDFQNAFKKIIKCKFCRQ

[9] = target: T3, 5-hydroxytryptamine receptor 2C (Homo sapiens, UniProt P28335); test: Displacement of [3H]mesulergine from human recombinant 5HT2C receptor
T3 sequence (P28335 whole entry): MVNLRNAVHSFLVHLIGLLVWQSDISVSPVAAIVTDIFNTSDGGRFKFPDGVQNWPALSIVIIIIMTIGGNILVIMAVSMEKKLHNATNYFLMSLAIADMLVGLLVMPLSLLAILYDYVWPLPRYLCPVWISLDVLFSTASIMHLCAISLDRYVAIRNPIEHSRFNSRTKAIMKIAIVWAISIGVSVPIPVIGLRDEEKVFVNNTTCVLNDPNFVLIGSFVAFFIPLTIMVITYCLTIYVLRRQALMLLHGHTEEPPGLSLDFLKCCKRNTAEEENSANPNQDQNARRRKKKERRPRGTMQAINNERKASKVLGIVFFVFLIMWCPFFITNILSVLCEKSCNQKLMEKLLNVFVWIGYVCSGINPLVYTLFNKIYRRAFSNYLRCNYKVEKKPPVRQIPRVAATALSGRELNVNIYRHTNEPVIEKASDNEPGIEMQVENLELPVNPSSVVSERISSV

[10] = target: 5-hydroxytryptamine receptor 2A (Homo sapiens, UniProt P28223); test: Displacement of [3H]ketanserin form human recombinant 5HT2A receptor
[11] = target: T1, 5-hydroxytryptamine receptor 3A; test: Displacement of [3H]granisetron from human recombinant 5HT3 receptor
[12] = target: 5-hydroxytryptamine receptor 6 (Homo sapiens, UniProt P50406); test: Displacement of [3H]LSD form human recombinant 5HT6 receptor; method in brief: as §2
5-hydroxytryptamine receptor 6, sequence (P50406 whole entry): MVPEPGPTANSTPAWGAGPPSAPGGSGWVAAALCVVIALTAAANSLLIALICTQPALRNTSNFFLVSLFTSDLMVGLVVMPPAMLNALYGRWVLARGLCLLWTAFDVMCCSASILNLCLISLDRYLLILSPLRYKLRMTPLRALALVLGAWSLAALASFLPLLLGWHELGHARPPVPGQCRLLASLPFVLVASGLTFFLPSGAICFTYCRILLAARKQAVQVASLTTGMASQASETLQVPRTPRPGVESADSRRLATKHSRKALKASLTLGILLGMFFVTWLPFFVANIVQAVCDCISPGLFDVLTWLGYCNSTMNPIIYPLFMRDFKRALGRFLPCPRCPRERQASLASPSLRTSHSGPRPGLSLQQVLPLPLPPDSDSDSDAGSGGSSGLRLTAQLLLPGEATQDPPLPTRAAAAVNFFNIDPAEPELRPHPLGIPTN

5-hydroxytryptamine receptor 4 (Homo sapiens, UniProt Q13639), sequence (Q13639 whole entry): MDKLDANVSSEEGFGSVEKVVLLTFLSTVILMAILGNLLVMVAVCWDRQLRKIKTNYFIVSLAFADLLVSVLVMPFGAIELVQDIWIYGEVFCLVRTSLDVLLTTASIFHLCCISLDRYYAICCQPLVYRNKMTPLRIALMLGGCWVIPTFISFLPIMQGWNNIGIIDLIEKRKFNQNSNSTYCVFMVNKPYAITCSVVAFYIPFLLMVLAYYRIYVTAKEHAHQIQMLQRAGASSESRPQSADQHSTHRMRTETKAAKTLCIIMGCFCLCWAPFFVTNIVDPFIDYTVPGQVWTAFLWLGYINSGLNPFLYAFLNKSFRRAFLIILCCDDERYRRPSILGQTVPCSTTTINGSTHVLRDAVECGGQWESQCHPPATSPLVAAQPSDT
5-hydroxytryptamine receptor 4 (Cavia porcellus), sequence (O70528 whole entry): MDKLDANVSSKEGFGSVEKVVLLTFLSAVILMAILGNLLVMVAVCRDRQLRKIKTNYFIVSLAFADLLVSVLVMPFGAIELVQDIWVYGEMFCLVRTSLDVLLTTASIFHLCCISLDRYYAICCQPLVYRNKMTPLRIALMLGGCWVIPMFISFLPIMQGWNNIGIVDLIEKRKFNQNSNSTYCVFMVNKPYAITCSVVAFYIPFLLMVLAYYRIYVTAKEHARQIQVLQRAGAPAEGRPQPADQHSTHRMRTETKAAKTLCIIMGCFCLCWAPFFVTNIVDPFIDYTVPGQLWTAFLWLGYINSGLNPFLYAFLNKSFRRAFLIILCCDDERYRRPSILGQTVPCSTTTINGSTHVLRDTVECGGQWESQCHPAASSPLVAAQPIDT
5-hydroxytryptamine receptor 4 (Cavia porcellus, UniProt O70528), sequence (O70528 whole entry): as above
5-hydroxytryptamine receptor 7, sequence (P34969 whole entry): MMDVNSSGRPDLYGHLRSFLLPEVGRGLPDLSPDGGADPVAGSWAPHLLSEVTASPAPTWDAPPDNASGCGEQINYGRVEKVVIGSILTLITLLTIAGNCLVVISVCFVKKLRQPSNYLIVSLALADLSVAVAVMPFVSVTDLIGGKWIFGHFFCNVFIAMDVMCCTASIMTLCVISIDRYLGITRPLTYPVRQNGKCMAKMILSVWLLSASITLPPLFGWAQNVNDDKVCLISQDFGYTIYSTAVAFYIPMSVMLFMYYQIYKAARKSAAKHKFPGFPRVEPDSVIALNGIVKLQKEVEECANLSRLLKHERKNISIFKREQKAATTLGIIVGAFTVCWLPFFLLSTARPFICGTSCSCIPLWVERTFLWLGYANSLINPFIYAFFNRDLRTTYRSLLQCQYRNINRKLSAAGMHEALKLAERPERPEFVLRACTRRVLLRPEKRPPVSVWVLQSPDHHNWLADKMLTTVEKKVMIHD
5-hydroxytryptamine receptor 2B, sequence (P41595 whole entry): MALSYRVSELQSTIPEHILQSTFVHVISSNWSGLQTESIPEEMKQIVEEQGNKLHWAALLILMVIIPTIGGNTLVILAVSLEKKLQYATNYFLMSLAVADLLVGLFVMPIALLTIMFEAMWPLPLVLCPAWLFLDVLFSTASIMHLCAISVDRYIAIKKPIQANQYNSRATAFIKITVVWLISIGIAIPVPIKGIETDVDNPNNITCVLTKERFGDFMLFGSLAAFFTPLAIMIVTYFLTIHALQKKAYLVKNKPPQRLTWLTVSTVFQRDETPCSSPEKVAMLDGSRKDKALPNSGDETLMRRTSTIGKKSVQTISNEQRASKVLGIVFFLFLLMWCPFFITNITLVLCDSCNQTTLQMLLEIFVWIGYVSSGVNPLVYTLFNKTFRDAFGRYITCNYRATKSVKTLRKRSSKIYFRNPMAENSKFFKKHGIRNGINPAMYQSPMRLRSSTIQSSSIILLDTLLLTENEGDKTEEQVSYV
5-hydroxytryptamine receptor 2A, sequence (P28223 whole entry): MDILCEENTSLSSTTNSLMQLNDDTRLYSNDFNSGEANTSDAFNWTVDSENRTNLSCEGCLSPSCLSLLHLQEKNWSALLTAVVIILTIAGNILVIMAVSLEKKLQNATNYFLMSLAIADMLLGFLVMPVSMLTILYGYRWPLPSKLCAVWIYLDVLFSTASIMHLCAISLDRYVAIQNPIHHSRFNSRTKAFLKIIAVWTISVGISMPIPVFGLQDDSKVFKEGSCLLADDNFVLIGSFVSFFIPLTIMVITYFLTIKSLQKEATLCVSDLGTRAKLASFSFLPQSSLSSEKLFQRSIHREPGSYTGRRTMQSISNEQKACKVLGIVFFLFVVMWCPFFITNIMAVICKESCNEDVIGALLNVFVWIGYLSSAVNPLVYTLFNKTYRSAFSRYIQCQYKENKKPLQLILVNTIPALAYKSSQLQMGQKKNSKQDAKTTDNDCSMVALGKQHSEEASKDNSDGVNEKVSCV

| Structure (SMILES) | inhibition [1] [%] | inhibition [2] [%] | Ki [3] [nM] | further results |
| --- | --- | --- | --- | --- |
| CCN(CC)CCCCOc1nc2ccsc2n2cccc12 | 100 | 34 | 16.2 | – |
| c1ccc(CN2CCC(COc3nc4ccsc4n4cccc34)CC2)cc1 | 100 | 0 | 63.1 | – |
| c1cc2c(OCC3CCNCC3)nc3ccsc3n2c1 | 74 | 8 | – | – |
| c1cc2c(OC3CCNCC3)nc3ccsc3n2c1 | 26 | 0 | – | – |
| NCCOc1nc2ccsc2n2cccc12 | 0 | 0 | – | – |
| CN1CCC(COc2nc3ccsc3n3cccc23)CC1 | 100 | 0 | 58.9 | – |
| COCCCN1CCC(NC(=O)c2cc(Cl)c(N)c3c2OCC3)CC1 [PRUCALOPRIDE] | – | – | – | Ki [4]: 3980 nM |
| CCCCN1CCC(COC(=O)c2cc(Cl)c(N)c3c2OCCO3)CC1 | – | – | – | Ki [5]: 0.0158 nM; Ki [4]: 158 nM |
| CCCCN1CCC(CNC(=O)c2c3n(c4ccccc24)CCCO3)CC1 [PIBOSEROD] | – | – | – | Ki [4]: > 1000 nM |
| c1cc2c(OCC3CCCCN3)nc3ccsc3n2c1 (configuration not stated) | 90 | 18 | – | – |
| CCC(C)N1CCC(COc2nc3ccsc3n3cccc23)CC1 (configuration not stated) | 56 | 2 | – | – |
| CC(C)N1CCC(COc2nc3ccsc3n3cccc23)CC1 | 100 | 38 | 18.2 | – |
| CCCCCNC(=N)N/N=C/c1c[nH]c2ccc(OC)cc12 [TEGASEROD] | – | – | – | Ki [5]: 3.98 nM; Ki [4]: > 10000 nM |
| c1ccc(CN2CCN(CCOc3nc4ccsc4n4cccc34)CC2)cc1 | 13 | 0 | – | – |
| CCN(CC)CCOC(=O)c1cc(Cl)c(N)cc1OC | – | – | – | Ki [4]: 126 nM |
| C=CCN1CCC(COc2nc3sccc3n3cccc23)CC1 | 99 | 49 | 29.5 | – |
| CN(CCOc1nc2ccsc2n2cccc12)Cc1ccccc1 | 20 | 2 | – | – |
| CCCN1CCC(Oc2nc3ccsc3n3cccc23)CC1 | 67 | 10 | – | – |
| CNCCOc1nc2ccsc2n2cccc12 | 7 | 9 | – | – |
| COc1cc(N)c(Cl)cc1C(=O)OCCCN1CCCCC1 | – | – | – | Ki [5]: 31.6 nM; Ki [4]: 2000 nM |
| c1cc2c(OC3CN4CCC3CC4)nc3ccsc3n2c1 (configuration not stated) | 53 | 11 | – | – |
| CN1[C@@H]2CC[C@H]1C[C@@H](OC(=O)c1c[nH]c3ccccc13)C2 [TROPISETRON] | – | – | – | Ki [5]: 200 nM |
| C=CCN1CCC(COc2nc3ccsc3n3cccc23)CC1 | 95 | 32 | 8.71 | – |

Now from value to molecule, other results behind:

| inhibition [1] [%] | inhibition [2] [%] | Ki [3] [nM] | Structure (SMILES) | further results |
| --- | --- | --- | --- | --- |
| 100 | 75 | 5.37 | CCCCN1CCC(COc2nc3scc(C)c3n3cccc23)CC1 | – |
| 100 | 97 | 16.2 | CCCN1CCC(COc2nc3ccsc3n3cccc23)CC1 | – |
| 100 | 56 | 20.9 | CCCCN1CCC(COc2nc3sccc3n3cccc23)CC1 | – |
| 100 | 30 | 6.46 | Cc1csc2nc(OCC3CCN(C(C)C)CC3)c3cccn3c12 | – |
| 90 | 5 | 617 | c1cc2c(OCCC3CCCCN3)nc3ccsc3n2c1 (configuration not stated) | – |
| 100 | 54 | 11.7 | CCCN1CCC(COc2nc3sccc3n3cccc23)CC1 | – |
| 100 | 30 | 9.55 | CCN1CCC(COc2nc3scc(C)c3n3cccc23)CC1 | – |
| 100 | 20 | – | CCCCCN1CCC(COc2nc3scc(C)c3n3cccc23)CC1 | – |
| 100 | 13 | 49 | CCCCCN1CCC(COc2nc3sccc3n3cccc23)CC1 | – |
| 75 | 14 | – | c1cc2c(OCCCN3CCNCC3)nc3ccsc3n2c1 | – |
| 100 | 23 | 37.2 | C=CCCN1CCC(COc2nc3ccsc3n3cccc23)CC1 | – |
| 72 | 0 | – | CCCN1CCN(CCOc2nc3ccsc3n3cccc23)CC1 | – |
| 100 | 30 | 52.5 | c1cc2c(OCCCN3CCCCC3)nc3ccsc3n2c1 | – |
| 100 | 26 | 12.9 | Cc1csc2nc(OCCCN3CCCCC3)c3cccn3c12 | – |
| 100 | 20 | 38 | CN1CCC(COc2nc3sccc3n3cccc23)CC1 | – |
| 18 | 12 | – | c1cc2c(OCCN3CCOCC3)nc3ccsc3n2c1 | – |
| 100 | 18 | – | CCC(C)N1CCC(COc2nc3scc(C)c3n3cccc23)CC1 (configuration not stated) | – |

| inhibition [1] [%] | inhibition [2] [%] | Ki [3] [nM] | Structure (SMILES) | further results |
| --- | --- | --- | --- | --- |
| 99 | 55 | 25.7 | CCCCCN1CCC(COc2nc3ccsc3n3cccc23)CC1 | – |
| 72 | 0 | – | CCCN1CCCCC1CCOc1nc2ccsc2n2cccc12 (configuration not stated) | – |
| 60 | 7 | – | c1cc2c(OCCN3CCCC3)nc3ccsc3n2c1 | – |
| 66 | 12 | – | CCCCN1CCN(CCOc2nc3ccsc3n3cccc23)CC1 | – |
| 92 | 0 | – | CCN1CCC(COc2nc3sccc3n3cccc23)CC1 | – |
| 82 | 0 | – | CCCCN1CCCC(COc2nc3ccsc3n3cccc23)C1 (configuration not stated) | – |
| 38 | 0 | – | c1cc2c(OCCN3CCNCC3)nc3ccsc3n2c1 | – |
| 50 | 1 | – | CCCCN1CCC(Oc2nc3ccsc3n3cccc23)CC1 | – |
| 100 | 11 | – | Cc1csc2nc(OCC3CCN(Cc4ccccc4)CC3)c3cccn3c12 | – |
| 100 | 28 | 11.2 | C=CCCN1CCC(COc2nc3scc(C)c3n3cccc23)CC1 | – |
| 100 | 16 | 57.5 | c1cc2c(OCCCCN3CCCCC3)nc3ccsc3n2c1 | – |
| 100 | 31 | 20.9 | CCCCN1CCC(COc2nc3ccsc3n3cccc23)CC1 | IC50 [6]: > 1000 nM; IC50 [7]: 52.5 nM; IC50 [8]: 5250 nM; IC50 [9]: 29500 nM; IC50 [10]: 166 nM; IC50 [11]: > 10000 nM; IC50 [12]: > 10000 nM |
| 73 | 5 | 417 | c1cc2c(OCCN3CCCCC3)nc3ccsc3n2c1 | – |
| 100 | 13 | – | Cc1csc2nc(OCC3CCN(C)CC3)c3cccn3c12 | – |
| 100 | 15 | 74.1 | c1cc2c(OCCCN3CCCC3)nc3ccsc3n2c1 | – |
| 91 | 0 | – | CCCN1CCCC(COc2nc3ccsc3n3cccc23)C1 (configuration not stated) | – |
| 100 | 26 | 8.51 | C=CCN1CCC(COc2nc3scc(C)c3n3cccc23)CC1 | – |
